In ChEMBL document CHEMBL2424619, “Small-molecule ligands of methyl-lysine binding proteins: optimization of selectivity for L3MBTL3” (J Med Chem, 2013):

Columns and labels:
[1] = molecular target: Lysine-specific demethylase 5A (Homo sapiens, UniProt P29375); assay: Inhibition of JARID1A (unknown origin) after 30 mins by AlphaScreen assay
Method in brief: (§1)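 AlphaScreen competition with histone peptide. Compounds in 3-fold, 10-point dilutions, top 10 or 30 μM; buffer 20 mM Tris pH 8.0, 25 mM NaCl, 2 mM DTT, 0.05% Tween-20. Protein-peptide mix 30 min RT, then streptavidin donor plus nickel-chelate acceptor beads (GST acceptor beads for GST-tagged PHF23, JARID1A) 30 min RT dark. […] Protein-free His6-biotin peptide counterscreen.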

PHD finger protein 23 = PHD finger protein 23 (Homo sapiens, UniProt Q9BUL5); assay: Inhibition of PHF23 (unknown origin) after 30 mins by AlphaScreen assay
Method in brief: (§2)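 AlphaScreen competition with histone peptide. Compounds in 3-fold, 10-point dilutions, top 10 or 30 μM; buffer 20 mM Tris pH 8.0, 25 mM NaCl, 2 mM DTT, 0.05% Tween-20. Protein-peptide mix 30 min RT, then streptavidin donor plus nickel-chelate acceptor beads (GST acceptor beads for GST-tagged PHF23, JARID1A) 30 min RT dark. Protein-free His6-biotin peptide counterscreen.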

TP53-binding protein 1 = TP53-binding protein 1 (Homo sapiens, UniProt Q12888); assay: Inhibition of 53BP1 (unknown origin) after 30 mins by AlphaScreen assay; method in brief: as §1
[2] = molecular target: MBT domain-containing protein 1 (Homo sapiens, UniProt Q05BQ5); assay: Inhibition of MBTD1 (unknown origin) after 30 mins by AlphaScreen assay; method in brief: as §2
[3] = molecular target: T1, Scm-like with four MBT domains protein 1 (Homo sapiens, UniProt Q9UHJ3); assay: Inhibition of SFMBT1 (unknown origin) after 30 mins by AlphaScreen assay; method in brief: as §1
T1 sequence (Q9UHJ3 whole entry): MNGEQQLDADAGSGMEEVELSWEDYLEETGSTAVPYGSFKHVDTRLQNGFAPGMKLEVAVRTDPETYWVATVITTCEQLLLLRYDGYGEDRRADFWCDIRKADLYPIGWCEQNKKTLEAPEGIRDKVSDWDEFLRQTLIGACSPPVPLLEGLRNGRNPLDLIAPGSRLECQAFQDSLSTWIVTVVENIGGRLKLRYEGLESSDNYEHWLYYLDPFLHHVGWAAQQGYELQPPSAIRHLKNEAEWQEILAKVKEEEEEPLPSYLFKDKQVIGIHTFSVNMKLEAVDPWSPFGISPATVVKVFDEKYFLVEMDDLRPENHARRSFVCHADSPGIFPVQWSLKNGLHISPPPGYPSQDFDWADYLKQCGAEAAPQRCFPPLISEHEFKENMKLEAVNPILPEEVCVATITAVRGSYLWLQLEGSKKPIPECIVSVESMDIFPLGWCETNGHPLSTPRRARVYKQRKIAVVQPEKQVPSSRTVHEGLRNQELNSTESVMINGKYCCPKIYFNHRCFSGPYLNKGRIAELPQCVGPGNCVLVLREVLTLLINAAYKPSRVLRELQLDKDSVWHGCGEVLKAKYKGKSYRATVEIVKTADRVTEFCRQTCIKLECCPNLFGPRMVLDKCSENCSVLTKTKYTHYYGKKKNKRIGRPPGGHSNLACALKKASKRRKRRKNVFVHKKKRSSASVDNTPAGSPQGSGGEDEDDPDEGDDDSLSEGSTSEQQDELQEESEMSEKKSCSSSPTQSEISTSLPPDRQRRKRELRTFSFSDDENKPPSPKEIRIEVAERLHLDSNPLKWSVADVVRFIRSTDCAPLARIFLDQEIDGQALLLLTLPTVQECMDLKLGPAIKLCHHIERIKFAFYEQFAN

[4] = molecular target: T2, Lethal(3)malignant brain tumor-like protein 4 (Homo sapiens, UniProt Q8NA19); assay: Inhibition of L3MBTL4 (unknown origin) after 30 mins by AlphaScreen assay; method in brief: as §2
T2 sequence (Q8NA19 whole entry): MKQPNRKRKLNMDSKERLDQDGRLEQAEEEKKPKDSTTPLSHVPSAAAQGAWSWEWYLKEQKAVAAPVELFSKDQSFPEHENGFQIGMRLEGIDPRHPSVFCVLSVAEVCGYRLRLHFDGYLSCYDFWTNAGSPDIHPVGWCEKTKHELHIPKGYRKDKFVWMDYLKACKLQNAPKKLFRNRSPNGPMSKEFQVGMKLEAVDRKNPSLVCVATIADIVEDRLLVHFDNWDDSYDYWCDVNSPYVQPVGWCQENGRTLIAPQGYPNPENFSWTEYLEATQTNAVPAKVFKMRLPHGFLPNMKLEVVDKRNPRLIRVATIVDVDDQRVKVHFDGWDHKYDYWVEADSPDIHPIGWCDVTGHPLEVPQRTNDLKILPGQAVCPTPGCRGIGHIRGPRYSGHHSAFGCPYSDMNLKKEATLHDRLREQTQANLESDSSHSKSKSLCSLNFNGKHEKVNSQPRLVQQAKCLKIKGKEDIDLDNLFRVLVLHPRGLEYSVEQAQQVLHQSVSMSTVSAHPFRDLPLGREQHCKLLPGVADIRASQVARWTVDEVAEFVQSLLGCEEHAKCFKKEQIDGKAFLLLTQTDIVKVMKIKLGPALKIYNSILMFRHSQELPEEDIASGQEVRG

[5] = molecular target: T3, Lethal(3)malignant brain tumor-like protein 3 (Homo sapiens, UniProt Q96JM7); assay: Inhibition of L3MBTL3 (unknown origin) after 30 mins by AlphaScreen assay; method in brief: as §2
T3 sequence (Q96JM7 whole entry): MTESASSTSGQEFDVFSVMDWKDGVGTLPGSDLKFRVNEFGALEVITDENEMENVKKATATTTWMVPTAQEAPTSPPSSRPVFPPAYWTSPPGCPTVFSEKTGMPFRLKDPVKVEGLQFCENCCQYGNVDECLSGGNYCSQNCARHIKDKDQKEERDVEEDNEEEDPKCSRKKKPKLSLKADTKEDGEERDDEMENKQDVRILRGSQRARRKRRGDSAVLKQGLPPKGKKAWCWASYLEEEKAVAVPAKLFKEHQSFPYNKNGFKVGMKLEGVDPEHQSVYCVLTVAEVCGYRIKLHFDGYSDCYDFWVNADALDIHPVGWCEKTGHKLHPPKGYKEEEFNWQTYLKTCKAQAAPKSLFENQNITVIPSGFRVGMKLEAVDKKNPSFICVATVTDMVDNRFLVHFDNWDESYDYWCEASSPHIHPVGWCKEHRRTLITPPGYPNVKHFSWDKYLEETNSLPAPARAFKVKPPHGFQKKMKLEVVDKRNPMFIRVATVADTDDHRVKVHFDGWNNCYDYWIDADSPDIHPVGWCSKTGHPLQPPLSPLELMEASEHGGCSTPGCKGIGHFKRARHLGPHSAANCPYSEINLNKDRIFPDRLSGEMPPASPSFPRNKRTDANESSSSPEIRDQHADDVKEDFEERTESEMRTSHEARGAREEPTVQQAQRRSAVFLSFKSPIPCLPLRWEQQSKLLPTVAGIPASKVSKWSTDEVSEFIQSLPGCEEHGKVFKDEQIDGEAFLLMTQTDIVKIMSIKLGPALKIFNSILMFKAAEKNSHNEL

[6] = molecular target: T3, Lethal(3)malignant brain tumor-like protein 3; assay: Inhibition of L3MBTL3 (unknown origin) using H4K20me2 as substrate after 30 mins by LNCE-TR-FRET assay

Lysine-specific demethylase 5A, sequence (P29375 whole entry): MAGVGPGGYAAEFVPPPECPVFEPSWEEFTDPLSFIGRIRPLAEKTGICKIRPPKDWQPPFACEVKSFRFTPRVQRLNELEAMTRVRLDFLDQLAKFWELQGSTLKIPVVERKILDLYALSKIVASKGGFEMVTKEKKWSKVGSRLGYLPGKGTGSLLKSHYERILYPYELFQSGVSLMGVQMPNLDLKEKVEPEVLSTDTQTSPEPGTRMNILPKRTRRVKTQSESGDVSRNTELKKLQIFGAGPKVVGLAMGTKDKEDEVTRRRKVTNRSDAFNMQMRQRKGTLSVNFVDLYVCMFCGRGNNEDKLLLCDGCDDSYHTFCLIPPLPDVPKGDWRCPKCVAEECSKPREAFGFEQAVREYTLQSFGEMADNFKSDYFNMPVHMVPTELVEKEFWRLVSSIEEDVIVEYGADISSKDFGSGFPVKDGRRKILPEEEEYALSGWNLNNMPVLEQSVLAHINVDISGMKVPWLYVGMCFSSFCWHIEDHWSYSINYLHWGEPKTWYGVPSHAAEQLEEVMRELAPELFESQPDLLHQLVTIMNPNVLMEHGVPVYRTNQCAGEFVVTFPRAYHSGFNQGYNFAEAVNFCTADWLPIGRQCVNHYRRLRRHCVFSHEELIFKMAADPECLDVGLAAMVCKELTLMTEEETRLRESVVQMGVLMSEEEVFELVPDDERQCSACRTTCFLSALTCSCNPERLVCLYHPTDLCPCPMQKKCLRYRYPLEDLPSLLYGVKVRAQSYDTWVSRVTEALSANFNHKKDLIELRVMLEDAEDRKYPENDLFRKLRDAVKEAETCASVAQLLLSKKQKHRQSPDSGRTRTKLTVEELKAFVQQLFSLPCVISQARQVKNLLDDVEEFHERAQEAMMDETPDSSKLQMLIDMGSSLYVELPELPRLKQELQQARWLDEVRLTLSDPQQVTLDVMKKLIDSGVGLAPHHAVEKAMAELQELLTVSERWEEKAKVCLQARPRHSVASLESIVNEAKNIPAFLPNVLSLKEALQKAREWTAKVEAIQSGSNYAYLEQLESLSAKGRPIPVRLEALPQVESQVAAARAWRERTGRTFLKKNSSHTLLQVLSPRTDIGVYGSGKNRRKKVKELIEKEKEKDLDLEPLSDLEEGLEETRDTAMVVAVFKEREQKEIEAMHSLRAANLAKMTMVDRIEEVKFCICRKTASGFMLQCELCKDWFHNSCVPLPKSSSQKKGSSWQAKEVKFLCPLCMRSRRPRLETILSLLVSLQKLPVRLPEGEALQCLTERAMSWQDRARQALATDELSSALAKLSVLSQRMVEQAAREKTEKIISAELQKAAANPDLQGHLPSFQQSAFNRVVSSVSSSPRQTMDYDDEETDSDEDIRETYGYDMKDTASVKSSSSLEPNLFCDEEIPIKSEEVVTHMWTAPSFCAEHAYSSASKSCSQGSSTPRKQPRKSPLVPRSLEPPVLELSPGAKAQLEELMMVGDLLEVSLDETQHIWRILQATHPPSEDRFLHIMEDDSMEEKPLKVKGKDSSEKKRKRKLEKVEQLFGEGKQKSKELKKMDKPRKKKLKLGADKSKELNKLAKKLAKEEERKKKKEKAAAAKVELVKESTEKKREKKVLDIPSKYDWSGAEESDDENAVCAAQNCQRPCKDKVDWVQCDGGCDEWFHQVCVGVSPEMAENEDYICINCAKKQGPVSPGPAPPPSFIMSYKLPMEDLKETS
PHD finger protein 23, sequence (Q9BUL5 whole entry): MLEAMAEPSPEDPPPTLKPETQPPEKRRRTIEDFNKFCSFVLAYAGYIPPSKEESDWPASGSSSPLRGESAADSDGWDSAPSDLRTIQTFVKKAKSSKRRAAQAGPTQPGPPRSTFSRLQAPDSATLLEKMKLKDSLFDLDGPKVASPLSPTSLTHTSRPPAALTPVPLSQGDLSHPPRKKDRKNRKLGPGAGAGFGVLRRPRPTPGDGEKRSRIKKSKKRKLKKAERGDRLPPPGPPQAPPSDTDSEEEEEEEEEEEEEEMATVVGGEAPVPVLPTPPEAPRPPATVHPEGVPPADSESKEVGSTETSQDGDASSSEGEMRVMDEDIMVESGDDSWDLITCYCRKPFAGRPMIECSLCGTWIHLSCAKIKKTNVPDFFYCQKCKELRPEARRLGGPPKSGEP
TP53-binding protein 1, sequence (Q12888 whole entry, the tested form may be a part): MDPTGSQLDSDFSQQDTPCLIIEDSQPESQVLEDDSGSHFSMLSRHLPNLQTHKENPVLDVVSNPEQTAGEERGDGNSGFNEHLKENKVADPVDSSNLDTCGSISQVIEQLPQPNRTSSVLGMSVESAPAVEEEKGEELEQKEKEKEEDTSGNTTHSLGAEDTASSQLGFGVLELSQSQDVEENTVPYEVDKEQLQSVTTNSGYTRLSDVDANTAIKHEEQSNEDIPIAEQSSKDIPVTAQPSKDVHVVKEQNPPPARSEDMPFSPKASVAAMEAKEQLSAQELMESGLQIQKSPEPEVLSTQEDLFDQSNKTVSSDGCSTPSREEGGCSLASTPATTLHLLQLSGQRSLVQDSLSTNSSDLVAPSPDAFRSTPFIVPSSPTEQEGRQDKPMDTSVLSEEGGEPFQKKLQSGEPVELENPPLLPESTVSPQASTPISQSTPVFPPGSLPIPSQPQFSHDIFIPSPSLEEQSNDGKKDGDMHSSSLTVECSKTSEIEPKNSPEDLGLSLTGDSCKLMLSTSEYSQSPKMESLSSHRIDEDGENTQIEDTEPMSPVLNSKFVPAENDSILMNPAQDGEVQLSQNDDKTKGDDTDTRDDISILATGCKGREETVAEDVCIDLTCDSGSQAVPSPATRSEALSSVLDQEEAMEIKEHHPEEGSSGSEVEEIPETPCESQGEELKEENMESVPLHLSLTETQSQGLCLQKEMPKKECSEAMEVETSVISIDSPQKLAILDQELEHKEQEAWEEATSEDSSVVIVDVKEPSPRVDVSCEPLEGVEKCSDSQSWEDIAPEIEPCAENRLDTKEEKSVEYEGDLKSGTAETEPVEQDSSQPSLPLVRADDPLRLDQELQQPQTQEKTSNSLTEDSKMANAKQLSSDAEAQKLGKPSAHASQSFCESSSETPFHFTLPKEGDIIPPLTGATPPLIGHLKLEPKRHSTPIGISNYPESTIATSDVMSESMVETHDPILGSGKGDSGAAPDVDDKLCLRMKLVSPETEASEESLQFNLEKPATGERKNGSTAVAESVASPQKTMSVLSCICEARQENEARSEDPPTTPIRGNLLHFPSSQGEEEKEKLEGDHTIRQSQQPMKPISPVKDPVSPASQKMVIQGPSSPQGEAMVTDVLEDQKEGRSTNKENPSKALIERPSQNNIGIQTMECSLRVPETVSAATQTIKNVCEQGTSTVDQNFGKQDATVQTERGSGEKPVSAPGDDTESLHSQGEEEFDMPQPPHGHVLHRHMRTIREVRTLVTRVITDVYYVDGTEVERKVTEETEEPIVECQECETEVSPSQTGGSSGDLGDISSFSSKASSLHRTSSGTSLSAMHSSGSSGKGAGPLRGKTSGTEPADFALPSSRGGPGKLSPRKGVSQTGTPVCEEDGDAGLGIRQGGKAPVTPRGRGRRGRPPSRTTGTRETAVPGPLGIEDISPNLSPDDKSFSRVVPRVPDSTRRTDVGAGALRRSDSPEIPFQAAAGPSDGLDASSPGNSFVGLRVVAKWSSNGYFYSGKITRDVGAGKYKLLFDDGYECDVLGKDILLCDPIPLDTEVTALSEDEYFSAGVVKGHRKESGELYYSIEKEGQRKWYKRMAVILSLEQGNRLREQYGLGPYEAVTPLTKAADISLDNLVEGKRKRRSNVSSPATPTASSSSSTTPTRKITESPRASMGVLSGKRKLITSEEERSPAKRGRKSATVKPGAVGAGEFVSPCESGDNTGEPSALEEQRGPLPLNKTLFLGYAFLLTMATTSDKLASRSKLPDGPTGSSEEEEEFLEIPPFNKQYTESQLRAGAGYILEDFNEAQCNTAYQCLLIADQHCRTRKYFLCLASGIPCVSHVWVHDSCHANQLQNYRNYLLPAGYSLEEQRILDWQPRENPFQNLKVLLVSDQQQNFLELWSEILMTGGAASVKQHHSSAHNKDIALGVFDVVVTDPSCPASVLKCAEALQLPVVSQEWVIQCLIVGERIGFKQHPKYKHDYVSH
MBT domain-containing protein 1, sequence (Q05BQ5 whole entry, the tested form may be a part): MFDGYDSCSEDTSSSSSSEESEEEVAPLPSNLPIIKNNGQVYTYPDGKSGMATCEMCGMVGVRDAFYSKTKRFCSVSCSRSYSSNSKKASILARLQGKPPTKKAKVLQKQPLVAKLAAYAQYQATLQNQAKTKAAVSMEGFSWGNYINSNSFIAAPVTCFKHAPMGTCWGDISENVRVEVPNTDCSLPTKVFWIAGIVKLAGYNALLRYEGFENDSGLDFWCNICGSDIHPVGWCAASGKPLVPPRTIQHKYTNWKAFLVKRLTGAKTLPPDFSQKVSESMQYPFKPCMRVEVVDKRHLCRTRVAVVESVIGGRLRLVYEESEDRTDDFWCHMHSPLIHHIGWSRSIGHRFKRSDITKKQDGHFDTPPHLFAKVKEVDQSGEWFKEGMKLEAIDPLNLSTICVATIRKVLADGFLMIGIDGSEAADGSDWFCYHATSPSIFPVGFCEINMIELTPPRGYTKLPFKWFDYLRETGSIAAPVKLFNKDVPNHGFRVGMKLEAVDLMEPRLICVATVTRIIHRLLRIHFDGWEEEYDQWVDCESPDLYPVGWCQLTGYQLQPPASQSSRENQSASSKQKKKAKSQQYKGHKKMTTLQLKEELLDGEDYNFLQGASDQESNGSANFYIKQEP

Row | SMILES | IC50 [1] [µM] | IC50 (PHD finger protein 23) [µM] | IC50 (TP53-binding protein 1) [µM] | IC50 [2] [µM] | IC50 [3] [µM] | IC50 [4] [µM] | IC50 [5] [µM] | IC50 [6] [µM]
1 | O=C(c1ccc(C(=O)N2CCC(N3CCCC3)CC2)nc1)N1CCC(N2CCCC2)CC1 | > 10 | > 10 | > 10 | > 10 | > 10 | > 10 | 0.11 | 0.061
2 | CN1CCCC1C1CCN(C(=O)c2ccc(C(=O)N3CCC(C4CCCN4C)CC3)cc2)CC1 (configuration not stated) | > 10 | > 10 | > 10 | > 10 | > 10 | > 10 | 1.7 | 1.9
3 | O=C(c1ccc(N2CCC(N3CCCC3)CC2)cc1)N1CCC(N2CCCC2)CC1 | > 10 | > 10 | 7.4 | 8.2 | > 10 | 8.4 | 0.17 | 0.15
4 | O=C(c1ccc(C(=O)N2CCC(N3CCCC3)CC2)cc1)N1CCC(C2CCNCC2)CC1 | > 10 | > 10 | > 10 | > 10 | > 10 | > 10 | 0.74 | 0.8
5 | O=C(c1ccc(C(=O)N2CC3CCC(C2)C3N2CCCC2)cc1)N1CC2CCC(C1)C2N1CCCC1 (configuration not stated) | > 10 | > 10 | > 10 | > 10 | > 10 | > 10 | 0.4 | 0.28
6 | O=C(c1cccc(C(=O)N2CCC(N3CCCC3)CC2)c1)N1CCC(N2CCCC2)CC1 | > 10 | > 10 | > 10 | > 10 | > 10 | > 10 | 0.36 | 0.29
7 | O=C(c1ccccc1C(=O)N1CCC(N2CCCC2)CC1)N1CCC(N2CCCC2)CC1 | > 10 | > 10 | 4.7 | > 10 | > 10 | > 10 | 1.1 | 0.35
8 | O=C(c1ccc(C(=O)N2CCC(N3CCCC3)CC2)c(C(=O)N2CCC(N3CCCC3)CC2)c1)N1CCC(N2CCCC2)CC1 | > 10 | > 10 | 7.9 | > 10 | > 10 | > 10 | 0.12 | 0.11
9 | Nc1cc(C(=O)N2CCC(N3CCCC3)CC2)ccc1C(=O)N1CCC(N2CCCC2)CC1 | > 10 | > 10 | > 10 | > 10 | > 10 | > 10 | 0.23 | 0.22
10 | Cc1cc(C(=O)N2CCC(N3CCCC3)CC2)c(C)cc1C(=O)N1CCC(N2CCCC2)CC1 | > 10 | > 10 | > 10 | > 10 | > 10 | > 10 | 0.21 | 0.24
11 | O=C(c1ccc(S(=O)(=O)N2CCC(N3CCCC3)CC2)cc1)N1CCC(N2CCCC2)CC1 | > 10 | > 10 | > 10 | 5.4 | > 10 | > 10 | 0.099 | 0.097
12 | O=C(c1c(F)c(F)c(C(=O)N2CCC(N3CCCC3)CC2)c(F)c1F)N1CCC(N2CCCC2)CC1 | > 10 | > 10 | > 10 | > 10 | > 10 | > 10 | 0.21 | 0.13
13 | O=C(c1ccc(C(=O)N2CCC(N3CCCC3)CC2)c(NCc2ccccc2)c1)N1CCC(N2CCCC2)CC1 | > 10 | > 10 | 8.7 | > 10 | > 10 | > 10 | 0.039 | 0.05
14 | O=C(c1ccc2cc(C(=O)N3CCC(N4CCCC4)CC3)ccc2c1)N1CCC(N2CCCC2)CC1 | > 10 | > 10 | > 10 | > 10 | > 10 | > 10 | 0.69 | 0.45
15 | CCN1Cc2ccc(NC(=O)c3ccc(C(=O)N4CCC(N5CCCC5)CC4)cc3)cc2C1 | > 10 | > 10 | > 10 | > 10 | > 10 | > 10 | 0.37 | 0.35
16 | O=C(c1ccc(C(=O)N2CCC(N3CCCC3)CC2)c(-c2ccccc2)c1)N1CCC(N2CCCC2)CC1 | > 10 | > 10 | > 10 | > 10 | > 10 | > 10 | 0.066 | 0.061
17 | O=C(c1ccc(C(=O)N2CC3(CCNC3)C2)cc1)N1CCC(N2CCCC2)CC1 | > 10 | > 10 | > 10 | > 10 | > 10 | > 10 | 3.6 | 2.7
18 | CCN1Cc2ccc(NC(=O)c3ccc(C(=O)N4CC5CCC(C4)C5N4CCCC4)cc3)cc2C1 (configuration not stated) | > 10 | > 10 | > 10 | > 10 | > 10 | > 10 | 0.24 | 0.15
19 | O=C(c1ccc(C(=O)N2CC(N3CCCC3)C2)cc1)N1CCC(N2CCCC2)CC1 | > 10 | > 10 | > 10 | > 10 | > 10 | > 10 | 0.33 | 0.3
